Experimental data: ChEMBL document CHEMBL1123360, “Oxidation of 4-aryl- and 4-alkyl-substituted 2,6-dimethyl-3,5-bis(alkoxycarbonyl)-1,4-dihydropyridines by human liver microsomes and immunochemical evidence for the involvement of a form of cytochrome P-450” (J Med Chem, 1986)
One block for each molecule: values may come before it.

Legend:
Cytochrome P450 3A4 [1] = molecular target: T1, Cytochrome P450 3A4 (Homo sapiens, UniProt P08684); assay: Rate of Oxidation in human liver microsomes is measured as mean (nmol product) formed / min per nmol cytochrome P-450
T1 sequence (P08684 whole entry): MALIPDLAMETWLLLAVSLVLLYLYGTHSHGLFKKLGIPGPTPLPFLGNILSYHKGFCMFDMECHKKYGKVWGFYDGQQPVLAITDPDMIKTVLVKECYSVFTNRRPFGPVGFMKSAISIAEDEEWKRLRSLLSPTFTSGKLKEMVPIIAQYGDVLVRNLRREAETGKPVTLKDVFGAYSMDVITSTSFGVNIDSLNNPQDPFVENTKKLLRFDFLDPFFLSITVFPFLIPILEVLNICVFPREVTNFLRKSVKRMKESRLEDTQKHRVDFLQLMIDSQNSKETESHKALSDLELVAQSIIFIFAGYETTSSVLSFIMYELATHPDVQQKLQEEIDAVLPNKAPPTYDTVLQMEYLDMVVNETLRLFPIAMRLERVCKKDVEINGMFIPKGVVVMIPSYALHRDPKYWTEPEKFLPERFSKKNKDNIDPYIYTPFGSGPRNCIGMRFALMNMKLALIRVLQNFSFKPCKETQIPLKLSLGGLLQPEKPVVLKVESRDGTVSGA

[2] = Percent inhibition of human liver microsome cytochrome P-450 mediated phenacetin O-deethylase activity in the presence of NADPH; settings: microsomes
Procedure, shortened: (§1)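 Human liver microsomes (sample HL 95) preincubated with test compound (50 μM) plus NADPH-generating system for 20 min at 37 °C. […] Activity measured afterwards; values corrected for inhibition by methanol solvent alone.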

Cytochrome P450 3A4 [3] = molecular target: T1, Cytochrome P450 3A4; assay: Percent inhibition of human liver microsome cytochrome P-450 mediated nifedipine oxidase activity in the presence of NADPH; settings: microsomes; procedure, shortened: as §1
[4] = Percent inhibition of human liver microsome cytochrome P-450 mediated hexobarbital 3'-hydroxylase activity in the presence of NADPH; settings: microsomes; procedure, shortened: as §1
Cytochrome P450 3A4 [5] = molecular target: T1, Cytochrome P450 3A4; assay: Percent inhibition of human liver microsome cytochrome P-450 mediated nifedipine oxidase activity without NADPH; settings: microsomes
Procedure, shortened: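 Microsomes (HL 95, 500 pmol P-450 in 0.5 mL 50 mM potassium phosphate, pH 7.85) preincubated 20 min at 37 °C with compound (50 μM) without NADPH-generating system. […] Values corrected for methanol solvent.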

[6] = Percent inhibition of human liver microsome cytochrome P-450 mediated phenacetin O-deethylase activity without NADPH; Phenacetin O-deethylase activity inhibited by 40%; settings: microsomes
Cytochrome P450 3A4 [7] = molecular target: T1, Cytochrome P450 3A4; assay: Rate of Oxidation in human liver microsomes as mean (nmol product) formed/min/nmol cytochrome P-450; e denotes Product not separated with HPCL system; format: ADME, Microsome
Procedure, shortened: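 NADPH-fortified human liver microsomes (HL 94, HL 95, HL 96; usually 50 pmol P-450), substrate 0.2 mM, 100 mM potassium phosphate pH 7.85, 37 °C, 10 min, amber vials. Stopped with Na2CO3/NaCl pH 10.5 and extracted into CH2Cl2. Pyridine product quantified by isocratic reversed-phase HPLC (UV 254 and/or 280 nm) against external standards by peak height. Value is the mean with range over the three samples.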

Rate of oxidation (Cytochrome P450 3A4 [1]): 0.76
SMILES: COC(=O)C1=C(C)N=C(C)/C(=C(/O)OC)C1c1c(F)cccc1Cl (stereo unspecified)

Rate of oxidation (Cytochrome P450 3A4 [1]): 0.67
SMILES: CCCCCO/C(O)=C1\C(C)=NC(C)=C(C(=O)OCCOCCC)C1c1cccc([N+](=O)[O-])c1 (stereo unspecified)

Rate of oxidation (Cytochrome P450 3A4 [1]): 0.98
SMILES: COC(=O)C1=C(C)N=C(C)/C(=C(/O)OC)C1c1c(F)c(F)cc(F)c1F (stereo unspecified)

Rate of oxidation (Cytochrome P450 3A4 [1]): 0.41
SMILES: COC(=O)C1=C(C)N=C(C)/C(=C(\O)OC)C1c1cccc(C#N)c1 (stereo unspecified)

Rate of oxidation (Cytochrome P450 3A4 [1]): 0.51
SMILES: COC(=O)C1=C(C)N=C(C)/C(=C(\O)OC)C1c1ccc(C)cc1 (stereo unspecified)

Inhibition [2]: 59%
Inhibition (Cytochrome P450 3A4 [3]): 86%
Rate of oxidation (Cytochrome P450 3A4 [1]): 0.12
Inhibition [4]: 82%
Inhibition (Cytochrome P450 3A4 [5]): 27%
SMILES: COC(=O)C1=C(C)N=C(C)/C(=C(/O)OC)C1C1CC=CCC1 (stereo unspecified)

Rate of oxidation (Cytochrome P450 3A4 [1]): 0.53
SMILES: COC(=O)C1=C(C)NC(C)=C(C(=O)OC)C1c1ccccc1

Inhibition [2]: 50%
Inhibition (Cytochrome P450 3A4 [3]): 86%
Rate of oxidation (Cytochrome P450 3A4 [1]): 0.25
Inhibition [4]: 80%
Inhibition (Cytochrome P450 3A4 [5]): 25%
SMILES: COC(=O)C1=C(C)N=C(C)/C(=C(/O)OC)C1Cc1ccccc1 (stereo unspecified)

Rate of oxidation (Cytochrome P450 3A4 [1]): 0.61
SMILES: COC(=O)C1=C(C)N=C(C)/C(=C(/O)OC)C1c1ccc(Cl)c([N+](=O)[O-])c1 (stereo unspecified)

Rate of oxidation (Cytochrome P450 3A4 [1]): 0.51
SMILES: CCOC(=O)C1=C(C)NC(C)=C(C(=O)OCC)C1c1ccccc1

Inhibition [6]: 40%
Inhibition (Cytochrome P450 3A4 [3]): 89%
Rate of oxidation (Cytochrome P450 3A4 [1]): 0.12
Inhibition [4]: 82%
Inhibition (Cytochrome P450 3A4 [5]): 45%
SMILES: CCOC(=O)C1=C(C)N=C(C)/C(=C(/O)OCC)C1CC (stereo unspecified)

Inhibition [2]: 55%
Inhibition (Cytochrome P450 3A4 [3]): 89%
Rate of oxidation (Cytochrome P450 3A4 [7]): Not separated
Inhibition [4]: 73%
Inhibition (Cytochrome P450 3A4 [5]): 32%
SMILES: COC(=O)C1=C(C)N=C(C)/C(=C(/O)OC)C1C(C)C (stereo unspecified)

Rate of oxidation (Cytochrome P450 3A4 [1]): 0.45
SMILES: COC(=O)C1=C(C)N=C(C)/C(=C(/O)OC)C1c1ccc(C(F)(F)F)cc1 (stereo unspecified)

Rate of oxidation (Cytochrome P450 3A4 [1]): 0.52
SMILES: CCOC(=O)C1=C(C)NC(C)=C(C(=O)OC)C1c1cccc([N+](=O)[O-])c1 (stereo unspecified) [NITRENDIPINE]

Rate of oxidation (Cytochrome P450 3A4 [1]): 0.5
SMILES: COC(=O)C1=C(C)N=C(C)/C(=C(/O)OC)C1c1cccc(Cl)c1 (stereo unspecified)
